Shown are actives, neighbours in structure and some others; about 2.2% of the full set was active somewhere.
ROMK primary = modulators of human ROMK potassium channel; P48048; B-score at 10 µM; 2% of 130,000 active; Tet-inducible ROMK, thallium flux fluorescence; actives lie on both sides;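 active = signal ratio slope over the read window, or its plate-corrected B-score, at least 3 SD from the plate mean, either direction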;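 also: B-score of the F/F0 ratio slope over 7 to 12 s after thallium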
Target sequence (P48048 whole entry, looked up): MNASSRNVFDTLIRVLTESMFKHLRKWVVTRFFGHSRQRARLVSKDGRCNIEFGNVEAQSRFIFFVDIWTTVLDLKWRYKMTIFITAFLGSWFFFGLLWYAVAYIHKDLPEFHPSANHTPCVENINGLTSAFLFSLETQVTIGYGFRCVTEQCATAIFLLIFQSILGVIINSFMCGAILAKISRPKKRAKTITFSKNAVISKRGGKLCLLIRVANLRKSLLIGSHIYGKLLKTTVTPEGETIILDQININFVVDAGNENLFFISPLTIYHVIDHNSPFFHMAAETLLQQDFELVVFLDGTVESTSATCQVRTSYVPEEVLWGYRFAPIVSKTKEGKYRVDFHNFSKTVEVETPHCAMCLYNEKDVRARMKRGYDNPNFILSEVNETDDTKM
PMI activator = activators of human phosphomannose isomerase. purified human PMI, coupled resazurin fluorescence, 20 min; hits give high values; 1 = vehicle control, 0 substrate-free wells. activation factor at 20 µM. 0.005% of 190,000 active. AID 1214;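 active = activation factor of 2 or more at 20 µM, relative to plate controls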
Diaph act CS = activates diaphorase or chemically reduces, flagging diaphorase assay artifacts; Diaphorase/resazurin coupled assay, resorufin fluorescence, 16 min; hits give high values; 1 = vehicle wells, 0 = NADH-free wells; activation factor at 20 µM; 0.005% of 190,000 active;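 active = diaphorase activity raised at least twofold by the compound at 20 µM; inactive = activation factor below 2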
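Material: bacterial diaphorase enzyme (C. kluyveri); amount: enzyme 0.07 U/mL final; reagent: NADH substrate 0.114 mM plus resazurin dye 0.1 mM, final; doses: single compound dose of 20 µM, 1% DMSO final; timing: 16 min enzyme reaction, ambient temperature; measured by: fluorescence of resorufin, 544 nm excitation, 590 nm emission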
PMI act satM6P = activators of human phosphomannose isomerase at near-saturating mannose 6-phosphate. 0.34% of 190,000 active. coupled PMI enzyme assay, resazurin fluorescence, 20 min; hits give high values; 1 = untreated enzyme, 0 = substrate-free blank. activation factor at 20 µM;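 active = activation factor of 2 or more at 20 µM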
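Technique: Diaphorase-driven resazurin-to-resorufin fluorescence, excitation 544, emission 590 nm | Assay system: Human PMI in coupled enzyme assay | Times: Enzyme reaction with compound 20 min at room temperature | Medium: HEPES-buffered pH 7.4 with magnesium and detergent | Reagent: Mannose-6-phosphate 1.0 mM (near-saturating) plus 0.22 mM NADP+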
G6PDH CS = counter-screen for G6PDH assay hits: L. mesenteroides G6PDH inhibition; Purified L. mesenteroides G6PDH, diaphorase/resazurin coupled fluorescence, 45 min; inhibition, % at 5 µM; 0.12% of 200,000 active; AID 1020; in the data active = inhibition above about 50%
Diaph inh CS = inhibits diaphorase or chemically oxidizes, flagging diaphorase assay artifacts | inhibition, % at 20 µM | 0.69% of 190,000 active | AID 1217 | diaphorase resazurin-to-resorufin fluorescence, NADH, 16 min; bacterial (C. kluyveri) enzyme, not human;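 active = primary screen inhibition at 20 µM above a set limit, cut at about 50% in these data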
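Detection: fluorescence of resorufin formed from resazurin, Ex 544/Em 590 nm; test system: Clostridium kluyveri diaphorase enzyme; amount: 0.14 U/mL diaphorase, enzyme working solution; times: 16-min room-temperature incubation before reading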
ROMK retest = retested hit modulating human ROMK potassium channel; shares compounds with ROMK primary; ROMK thallium flux, fluorescence ratio; hits give low values; normalized thallium flux (F/F0 slope) at 10 µM; 54% of 3,000 active;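 active = Flux at 10 µM at least 3 SD below or above vehicle control mean in one or both replicates; inconclusive = no clear call, values can overlap the other calls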
Numbers stand for hits; - = inactive; ? = inconclusive; . = not tested or not shown.

SMILES | ROMK primary | PMI activator | Diaph act CS | PMI act satM6P | G6PDH CS | Diaph inh CS | ROMK retest
Cn1c(N)c(C(=O)Nc2ccc(-c3ccccc3)cc2)sc1=S | - | . | . | . | . | . | .
Cc1noc(NS(=O)(=O)c2ccc(NC(=O)CSc3nc4ccccc4[nH]3)cc2)c1C | . | - | - | - | - | - | .
COc1cc(C2C(C#N)=C(N)Oc3cc4c(cc32)OCO4)cc(OC)c1OC (centres undefined) | 4.71 | - | - | - | - | - | -
Cc1cccc(-c2nc(CS(=O)CC(=O)NCCCSC3CCCCC3)c(C)o2)c1 (centres undefined) | -4 | - | - | - | - | - | 0.059
Cc1cccc(N(C(=O)c2csnn2)C(C(=O)NC(C)(C)C)c2cccnc2)c1 (centres undefined) | 2.2 | - | - | - | - | - | -
O=C(Nc1ccc2snnc2c1)N1CCOCC1 | . | - | - | - | - | - | ?
O=C1C2C3C=CC(C3)C2C(=O)N1CNc1ccc(O)cc1 (centres undefined) | . | - | - | - | - | 64.2 | .
O=C(CCNS(=O)(=O)c1ccc(Br)s1)NC1CCCC1 | . | - | - | - | - | - | .
c1ccc(CCc2nc3ccccc3[nH]2)cc1 | - | - | - | - | - | - | .
Oc1c(Br)cc(Cl)cc1C=Nc1ccc(N2CCOCC2)cc1 | - | - | - | - | - | - | .
CCC(C)(C)NC(=O)C(c1cccn1C)N(C(=O)Cn1nnc2ccccc21)c1ccc(OC)cc1OC (centres undefined) | -3.5 | - | - | - | - | - | 0.051
OC(CNCC1(N2CCCCC2)CCCCC1)COc1ccc(Cl)cc1Cl (centres undefined) | -3.9 | - | - | - | - | - | 0.053
CCN(CC)c1ccc(/C=C2\C(=O)N(c3nnc(C)c(=O)[nH]3)N=C2C)cc1 | . | . | . | . | . | . | 0.029
COc1ccc(CN(C)Cc2nc(Cc3cccc(F)c3)no2)c2cccnc12 | -1.59 | - | - | - | - | - | ?
CCOC(=O)COc1c(Br)cc(/C=C2\SC(=O)N(CC(=O)N3CCCC3)C2=O)cc1OC | -4.67 | - | - | - | - | - | 0.0572
O=S(=O)(/N=C(/Nc1cccc2ccccc12)c1ccccc1)c1cccs1 | . | - | - | - | - | - | 0.06
COc1ccc(CNC(=O)c2ccc(N3CCCC3=O)cc2)cc1 | - | - | - | - | - | - | .
Cn1cc([C@@H]2C[C@H]3CN(C4CCCC4)C(=O)[C@]34CCCN24)c(-c2ccccc2)n1 | - | - | - | - | - | - | .
CCC1(c2ccccc2)C(=O)NCNC1=O | . | - | - | - | - | - | .
CCOc1ccccc1N(CC(=O)Nc1ccc(S(=O)(=O)N2CCOCC2)cc1)S(=O)(=O)c1ccccc1 | . | - | - | - | - | - | .
COc1ccc(CNCCC(c2ccccc2)c2ccc3c(c2)OCO3)cc1 (centres undefined) | . | - | - | - | - | - | 0.053
Cc1cc(C)n2nc(/C(C#N)=C/c3ccccn3)c(C#N)c2n1 | -2.4 | - | - | - | - | - | 0.044
CCCCn1c(SCC(=O)Nc2cc(C)on2)nnc1-c1ccco1 | 3.2 | - | - | - | - | - | -
Cc1ccc2cccnc2c1N | - | - | - | - | - | - | .
COc1ccc(C(N)=S)cc1 | - | - | - | - | - | - | .
O=C(Nc1ccc2snnc2c1)N1CCCCC1 | - | - | - | - | - | - | .
O=C(c1cccs1)c1no[n+]([O-])c1C(=O)c1cccs1 | . | - | - | - | - | - | 0.028
CN(C(=O)COC(=O)COc1ccc(Cl)cc1)C1CCCCC1 | . | - | - | - | - | - | -
COc1ccc(/C=N/n2c(SC)nnc2-c2ccccc2)cc1C | . | - | - | - | - | - | .

Source: PubChem BioAssay (several laboratories)
